Source: ChEMBL document CHEMBL1153396, “Carbonic anhydrase inhibitors. Inhibition of the beta-class enzymes from the fungal pathogens Candida albicans and Cryptococcus neoformans with aliphatic and aromatic carboxylates” (Bioorg Med Chem, 2009)

Columns and labels:
[1] = Inhibition of Cryptococcus neoformans Can2
Outline: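 Recombinant purified Can2. Stopped-flow CO2 hydration assay read with 0.2 mM phenol red at 557 nm, in TRIS pH 8.3 with 20 mM NaClO4 or Na2SO4 for ionic strength. Initial rates followed over 10–100 s, CO2 1.7–17 mM, uncatalyzed rate subtracted. Enzyme and inhibitor preincubated 15 min at room temperature. Ki from non-linear least squares, mean of at least three determinations.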

Carbonic anhydrase = target: T1, Carbonic anhydrase (Candida albicans (strain SC5314 / ATCC MYA-2876) (Yeast), UniProt Q5AJ71); test: Inhibition of Candida albicans Nce103
T1 sequence (Q5AJ71 whole entry): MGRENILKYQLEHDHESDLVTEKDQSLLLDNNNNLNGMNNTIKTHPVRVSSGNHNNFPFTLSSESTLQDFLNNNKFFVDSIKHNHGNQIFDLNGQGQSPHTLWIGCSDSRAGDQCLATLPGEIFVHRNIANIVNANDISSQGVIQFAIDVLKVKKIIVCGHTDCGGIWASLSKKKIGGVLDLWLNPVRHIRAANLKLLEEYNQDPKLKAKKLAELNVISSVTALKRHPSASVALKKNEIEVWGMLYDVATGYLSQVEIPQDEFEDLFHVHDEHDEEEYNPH
Outline: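 Recombinant purified C. albicans Nce103. Stopped-flow CO2 hydration assay with phenol red indicator (0.2 mM) read at 557 nm. Tris buffer pH 8.3 with 20 mM Na2SO4 or NaClO4 for ionic strength. CO2 1.7–17 mM. Initial rates over 10–100 s, uncatalyzed rate subtracted. Enzyme and inhibitor preincubated 15 min at room temperature. Ki by non-linear least squares from three assays.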

Carbonic anhydrase 2 = Carbonic anhydrase 2 (Homo sapiens, UniProt P00918); test: Inhibition of human carbonic anhydrase2

Row | SMILES | Ki [1] [µM] | Ki (Carbonic anhydrase) [µM] | Ki (Carbonic anhydrase 2) [µM]
1 | O=C(O)c1c(F)c(F)cc(F)c1F | 49.1 | 61.6 | –
2 | O=C([O-])C[C@H](O)C(=O)[O-].[Na+].[Na+] | 899 | 87.7 | 1870
3 | C[C@H](O)C(=O)[O-].[Na+] | 953 | 46.8 | 3220
4 | O=C([O-])CC(=O)[O-].[Na+].[Na+] [DISODIUM MALONATE] | 793 | 26.3 | –
5 | CC(=O)C(=O)O [PYRUVATE SODIUM] | 787 | 106 | –
6 | CC(=O)[O-].[Na+] [SODIUM ACETATE] | 7.3 | 36 | –
7 | O=C([O-])c1ccccc1.[Na+] [SODIUM BENZOATE] | 1270 | 24.4 | –
8 | CCCC(=O)[O-].[Na+] [SODIUM BUTYRATE] | 225 | 26.9 | 1030
9 | O=C([O-])CC(O)(CC(=O)[O-])C(=O)[O-].[Na+].[Na+].[Na+] [SODIUM CITRATE] | 88.6 | 39.1 | –
10 | O=C[O-].[Na+] [SODIUM FORMATE] | 53.5 | 35.1 | –
11 | O=C([O-])/C=C\C(=O)[O-].[Na+].[Na+] [SODIUM MALEATE] | 8.7 | 8.6 | 989
12 | O=C([O-])C(=O)[O-].[Na+].[Na+] [SODIUM OXALATE] | 67.7 | 37.7 | –
13 | CCC(=O)[O-].[Na+] [SODIUM PROPIONATE] | 404 | 51.5 | 960
14 | CCCCC(=O)[O-].[Na+] [SODIUM VALERATE] | 42.8 | 94 | 257
